Assay results as given in ChEMBL document CHEMBL2040708, “Rational design, synthesis, and pharmacological properties of pyranochalcone derivatives as potent anti-inflammatory agents” (Eur J Med Chem, 2012).
Active and inactive are the calls of the source. The rule behind the calls is not given here.

Key:
Mus musculus = test: Antiinflammatory activity in ICR mouse assessed as decrease in carrageenan-induced paw edema at 10 mg/kg, ip administered 30 mins prior to carrageenan-challenge measured at 4 hrs relative to vehicle treated control; format: functional; conditions: route intraperitoneal
Method in brief: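 Male ICR mice dosed i.p. 30 min before subplantar injection of freshly prepared 1% carrageenan suspension into the right hind paw. Footpad thickness measured with a gauge caliper at 1, 2, 3, 4 and 5 h. Inhibition calculated from increase in paw thickness versus the control group; mean (SEM), n = 5.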

[1] = biological target: T1, Nitric oxide synthase, inducible (Mus musculus, UniProt P29477); test: Inhibition of iNOS in mouse RAW264.7 cells assessed as inhibition of LPS-induced nitric oxide production for 2 hrs by DAF-FMDA dye based fluorometric assay; format: cell-based
T1 sequence (P29477 whole entry): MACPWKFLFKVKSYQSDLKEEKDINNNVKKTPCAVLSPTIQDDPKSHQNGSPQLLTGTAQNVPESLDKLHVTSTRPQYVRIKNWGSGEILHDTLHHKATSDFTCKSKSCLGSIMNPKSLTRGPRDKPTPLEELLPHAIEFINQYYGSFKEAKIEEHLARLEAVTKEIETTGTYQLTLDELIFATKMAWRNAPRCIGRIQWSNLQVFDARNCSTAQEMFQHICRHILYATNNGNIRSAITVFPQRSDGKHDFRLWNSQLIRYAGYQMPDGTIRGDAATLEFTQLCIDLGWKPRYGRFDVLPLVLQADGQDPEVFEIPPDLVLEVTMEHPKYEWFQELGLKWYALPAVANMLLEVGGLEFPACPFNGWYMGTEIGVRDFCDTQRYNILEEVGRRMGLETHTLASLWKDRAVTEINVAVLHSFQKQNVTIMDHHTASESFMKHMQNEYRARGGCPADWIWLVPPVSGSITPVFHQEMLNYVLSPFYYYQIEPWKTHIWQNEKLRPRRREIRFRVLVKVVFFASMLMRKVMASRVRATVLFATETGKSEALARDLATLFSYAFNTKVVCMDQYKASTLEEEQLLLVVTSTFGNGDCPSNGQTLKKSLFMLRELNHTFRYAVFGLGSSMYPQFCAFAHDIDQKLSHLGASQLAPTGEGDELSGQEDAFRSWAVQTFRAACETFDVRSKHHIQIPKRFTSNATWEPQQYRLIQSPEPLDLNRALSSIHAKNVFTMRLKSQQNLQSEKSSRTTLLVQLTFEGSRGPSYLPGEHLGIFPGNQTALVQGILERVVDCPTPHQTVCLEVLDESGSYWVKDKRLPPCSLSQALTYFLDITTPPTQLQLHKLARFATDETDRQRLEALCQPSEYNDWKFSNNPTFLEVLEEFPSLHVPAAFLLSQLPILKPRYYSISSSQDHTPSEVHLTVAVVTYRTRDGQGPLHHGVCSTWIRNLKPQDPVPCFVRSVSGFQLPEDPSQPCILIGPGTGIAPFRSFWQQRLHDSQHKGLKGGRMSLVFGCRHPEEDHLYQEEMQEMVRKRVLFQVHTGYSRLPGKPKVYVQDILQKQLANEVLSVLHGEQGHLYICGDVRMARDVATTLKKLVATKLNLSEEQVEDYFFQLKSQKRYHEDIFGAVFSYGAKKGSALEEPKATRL

RAW264.7 [2] = test: Cytotoxicity against mouse RAW264.7 cells after 24 hrs by MTT assay in the presence of LPS; format: cell-based; conditions: RAW264.7, 24 h
RAW264.7 [3] = test: Cytotoxicity against mouse RAW264.7 cells after 24 hrs by MTT assay in the absence of LPS; format: cell-based; conditions: RAW264.7, 24 h
Method in brief: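 RAW264.7 cells at 5 × 10⁴/well, exposed to a range of concentrations in serum-free medium for 24 h. MTT (5 mg/mL in saline) added for a further 4 h, formazan dissolved in DMSO, absorbance read at 540 nm. Viability expressed relative to the blank control.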

Rattus norvegicus [4] = test: Antiarthritic activity in Lewis rat adjuvant-induced arthritis model assessed as decrease in complete Freund's adjuvant-induced weight loss administered daily oral doses for 14 days post inflammation development signs; format: functional, organism-based
Method in brief: (§1)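 Male Lewis rats, 12 weeks old, six per group, injected with CFA at the tail base. Vehicle (2% Tween 80/0.5% methylcellulose) given orally for 7 d until full joint inflammation, then randomized and dosed orally daily for 14 d at 10 or 25 mg/kg. Arthritis scored daily on hind paw erythema, swelling, joint tenderness, movement and posture. Body weight tracked; means ± S.E.M.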

Rattus norvegicus [5] = test: Antiarthritic activity in Lewis rat adjuvant-induced arthritis model assessed as decrease in complete Freund's adjuvant-induced suppression of histopathological changes at 25 mg/kg/day, po for 14 days post inflammation development signs by Hematoxylin and eosin staining; format: functional, organism-based
Method in brief: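 CFA-induced arthritis in male Lewis rats, dosed orally each day for 14 d after a 7 d vehicle lead-in. Animals sacrificed, foot pads fixed in neutral buffered formal saline and embedded in paraffin. 5 µm sections stained with H&E and examined under the microscope.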

Rattus norvegicus [6] = test: Antiarthritic activity in Lewis rat adjuvant-induced arthritis model assessed as decrease in complete Freund's adjuvant-induced arthritis administered daily oral doses for 14 days post inflammation development signs; format: functional, organism-based; method in brief: as §1

| Compound | inhibition in vivo at 10 mg/kg (Mus musculus) [%] | IC50 [1] [µM] | IC50 (RAW264.7 [2]) [µM] | IC50 (RAW264.7 [3]) [µM] | inhibition (Rattus norvegicus [4]) | inhibition (Rattus norvegicus [5]) | inhibition (Rattus norvegicus [6]) |
| --- | --- | --- | --- | --- | --- | --- | --- |
| CC1(C)C=Cc2c(ccc(C(=O)/C=C/c3cccc(F)c3)c2O)O1 | 9 | 5.4 | > 80 | > 80 |  |  |  |
| COc1ccc(/C=C/C(=O)c2ccc3c(c2O)C=CC(C)(C)O3)cc1OC | 52.4 | 7.9 | > 80 | > 80 | Active | Active | Dose-dependent effect |
| CC1(C)C=Cc2c(ccc(C(=O)/C=C/c3ccc(Br)cc3)c2O)O1 | 27.6 | 17.8 | > 80 | > 80 |  |  |  |
| COc1cc(/C=C/C(=O)c2ccc3c(c2O)C=CC(C)(C)O3)cc(OC)c1OC | 34.4 | 6.2 | > 80 | > 80 |  |  |  |
| COc1ccc2c(c1)c(CC(=O)O)c(C)n2C(=O)c1ccc(Cl)cc1 [INDOMETHACIN] | 45.8 | 20 | > 80 | > 80 |  |  |  |
